Experimental data taken from article PMC5289284 (Journal of medicinal chemistry, 2016).

Tests used:
PI4KIIIβ = PI4KIIIβ (Homo sapiens, UniProt Q9UBF8); experiment: PI4KIIIβ lipid kinase membrane capture assay; format: biochemical; details: for potency for PI4KIIIβ compared with compound 1: relative to compound 1, Fig. 2A
Procedure, shortened: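 Recombinant PI4KIIIβ with a phosphoinositide substrate and γ32P-ATP in a membrane-capture format. Test compound diluted into 10% DMSO and kinase assay buffer. After the reaction, a 4 µL aliquot was spotted on 0.2 µm nitrocellulose, dried 5 min under a heat lamp, then washed once for 30 s and 6×5 min in 1M NaCl/1% phosphoric acid.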

PI3Kγ = PI3Kγ (Homo sapiens, UniProt P48736); experiment: PI3Kγ lipid kinase membrane capture assay; format: biochemical; details: for potency for PI3Kγ compared with compound 1: relative to compound 1, Fig. 2A; for fold selective over PI3Kγ: PI4KIIIβ versus PI3Kγ
Sequence of PI3Kγ (P48736 whole entry): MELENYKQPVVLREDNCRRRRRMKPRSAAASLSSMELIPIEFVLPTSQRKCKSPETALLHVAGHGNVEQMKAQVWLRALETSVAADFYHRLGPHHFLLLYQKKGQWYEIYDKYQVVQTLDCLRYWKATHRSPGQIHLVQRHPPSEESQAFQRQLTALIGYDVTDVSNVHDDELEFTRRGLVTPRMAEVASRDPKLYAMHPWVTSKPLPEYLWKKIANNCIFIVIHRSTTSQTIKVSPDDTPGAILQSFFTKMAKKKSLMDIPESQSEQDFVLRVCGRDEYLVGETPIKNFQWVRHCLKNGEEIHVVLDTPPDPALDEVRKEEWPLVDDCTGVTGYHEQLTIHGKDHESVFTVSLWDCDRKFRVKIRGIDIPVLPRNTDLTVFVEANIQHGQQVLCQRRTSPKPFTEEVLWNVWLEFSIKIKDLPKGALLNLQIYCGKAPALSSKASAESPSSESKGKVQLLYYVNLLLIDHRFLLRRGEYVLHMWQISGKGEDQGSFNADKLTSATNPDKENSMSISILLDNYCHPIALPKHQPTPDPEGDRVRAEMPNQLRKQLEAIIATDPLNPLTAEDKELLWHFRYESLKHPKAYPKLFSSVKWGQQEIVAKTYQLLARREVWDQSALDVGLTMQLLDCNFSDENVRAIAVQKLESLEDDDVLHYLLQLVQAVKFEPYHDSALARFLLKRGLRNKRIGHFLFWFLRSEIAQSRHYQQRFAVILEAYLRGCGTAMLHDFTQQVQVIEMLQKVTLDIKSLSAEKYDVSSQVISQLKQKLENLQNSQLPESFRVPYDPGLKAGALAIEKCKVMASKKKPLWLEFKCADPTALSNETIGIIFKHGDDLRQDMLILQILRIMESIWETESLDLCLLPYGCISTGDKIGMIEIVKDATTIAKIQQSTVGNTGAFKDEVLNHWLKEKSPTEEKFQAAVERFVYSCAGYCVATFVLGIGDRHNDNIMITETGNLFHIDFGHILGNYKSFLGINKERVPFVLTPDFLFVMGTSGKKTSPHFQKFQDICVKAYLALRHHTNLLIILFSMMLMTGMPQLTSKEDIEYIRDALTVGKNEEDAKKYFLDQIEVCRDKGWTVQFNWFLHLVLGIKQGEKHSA
Procedure, shortened: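 Radiometric membrane-capture assay. For PI3Kγ, 5nM enzyme was preincubated 15 min with test compound, then cold ATP plus γ32P-ATP was added for 15 min. PI3Kγ final conditions: 50mM HEPES pH 7.5, 100mM NaCl, 0.03% CHAPS, 10mM MgCl2, 80µM PIP2, 10µM ATP, 1uCi. PI4KIIIβ ran 30 min with 2.5nM enzyme, 100µM PI, Bis-Tris Propane pH 7.5, Triton X-100, 10µM ATP, 1uCi. Both used 2% DMSO final.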

PI3Kδ = PI3Kδ (Homo sapiens, UniProt O00329); experiment: PI3Kδ lipid kinase membrane capture assay; format: biochemical; details: for potency for PI3Kδ compared with compound 1: relative to compound 1, Fig. 2A; for fold selective over PI3Kδ: PI4KIIIβ versus PI3Kδ
Sequence of PI3Kδ (O00329 whole entry): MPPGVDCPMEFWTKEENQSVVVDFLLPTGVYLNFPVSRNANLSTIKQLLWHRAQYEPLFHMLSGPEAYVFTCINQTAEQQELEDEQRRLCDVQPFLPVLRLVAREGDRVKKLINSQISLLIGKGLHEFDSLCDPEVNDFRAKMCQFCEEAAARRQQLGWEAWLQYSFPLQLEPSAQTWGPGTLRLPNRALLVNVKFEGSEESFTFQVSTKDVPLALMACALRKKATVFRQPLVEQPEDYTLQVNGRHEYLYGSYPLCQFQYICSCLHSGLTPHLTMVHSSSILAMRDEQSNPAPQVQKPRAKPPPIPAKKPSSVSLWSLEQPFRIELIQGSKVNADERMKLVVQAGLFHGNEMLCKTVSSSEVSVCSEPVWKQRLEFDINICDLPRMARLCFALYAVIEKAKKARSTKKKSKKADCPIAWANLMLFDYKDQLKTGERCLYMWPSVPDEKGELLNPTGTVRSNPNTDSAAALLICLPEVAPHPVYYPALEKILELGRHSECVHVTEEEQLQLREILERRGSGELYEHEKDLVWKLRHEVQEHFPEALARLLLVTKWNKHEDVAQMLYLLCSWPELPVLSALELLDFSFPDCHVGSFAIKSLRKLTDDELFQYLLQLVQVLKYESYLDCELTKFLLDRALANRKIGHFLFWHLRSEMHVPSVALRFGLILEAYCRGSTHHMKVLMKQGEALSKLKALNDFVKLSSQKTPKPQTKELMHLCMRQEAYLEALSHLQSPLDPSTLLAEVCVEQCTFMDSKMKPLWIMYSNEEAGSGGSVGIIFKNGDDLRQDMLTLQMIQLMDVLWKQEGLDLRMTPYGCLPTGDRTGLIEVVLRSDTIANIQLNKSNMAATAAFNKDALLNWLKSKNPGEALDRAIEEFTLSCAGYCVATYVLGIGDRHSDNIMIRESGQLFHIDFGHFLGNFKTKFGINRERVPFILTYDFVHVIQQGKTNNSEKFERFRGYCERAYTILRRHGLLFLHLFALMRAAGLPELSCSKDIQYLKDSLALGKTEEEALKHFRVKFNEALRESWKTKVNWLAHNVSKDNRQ
Sequence of PI3Kδ (P27986 whole entry partner): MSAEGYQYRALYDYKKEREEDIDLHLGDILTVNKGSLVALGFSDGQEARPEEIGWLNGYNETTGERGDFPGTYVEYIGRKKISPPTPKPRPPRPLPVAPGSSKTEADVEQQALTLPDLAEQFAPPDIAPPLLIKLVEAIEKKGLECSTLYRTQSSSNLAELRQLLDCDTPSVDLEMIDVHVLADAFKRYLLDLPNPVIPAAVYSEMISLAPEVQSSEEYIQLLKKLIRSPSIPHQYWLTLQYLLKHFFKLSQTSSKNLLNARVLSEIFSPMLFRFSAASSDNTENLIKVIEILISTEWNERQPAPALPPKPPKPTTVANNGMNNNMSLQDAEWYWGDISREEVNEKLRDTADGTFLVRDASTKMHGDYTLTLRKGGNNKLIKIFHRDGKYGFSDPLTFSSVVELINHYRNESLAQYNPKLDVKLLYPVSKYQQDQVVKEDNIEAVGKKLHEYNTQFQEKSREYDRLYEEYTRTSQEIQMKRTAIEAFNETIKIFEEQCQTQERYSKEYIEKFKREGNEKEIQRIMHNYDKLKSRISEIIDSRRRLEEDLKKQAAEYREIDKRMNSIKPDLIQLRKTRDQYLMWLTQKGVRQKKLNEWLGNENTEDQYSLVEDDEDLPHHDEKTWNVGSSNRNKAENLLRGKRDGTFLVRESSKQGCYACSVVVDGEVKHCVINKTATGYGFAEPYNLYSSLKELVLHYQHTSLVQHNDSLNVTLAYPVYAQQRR

vps34 = vps34 (Homo sapiens, UniProt Q8NEB9); experiment: vps34 lipid kinase membrane capture assay; format: biochemical; details: for potency for vps34 compared with compound 1: relative to compound 1, Fig. 2A; for inhibition of vps34: concentrations up to 20 µM, MnCl2
Sequence of vps34 (Q8NEB9 whole entry): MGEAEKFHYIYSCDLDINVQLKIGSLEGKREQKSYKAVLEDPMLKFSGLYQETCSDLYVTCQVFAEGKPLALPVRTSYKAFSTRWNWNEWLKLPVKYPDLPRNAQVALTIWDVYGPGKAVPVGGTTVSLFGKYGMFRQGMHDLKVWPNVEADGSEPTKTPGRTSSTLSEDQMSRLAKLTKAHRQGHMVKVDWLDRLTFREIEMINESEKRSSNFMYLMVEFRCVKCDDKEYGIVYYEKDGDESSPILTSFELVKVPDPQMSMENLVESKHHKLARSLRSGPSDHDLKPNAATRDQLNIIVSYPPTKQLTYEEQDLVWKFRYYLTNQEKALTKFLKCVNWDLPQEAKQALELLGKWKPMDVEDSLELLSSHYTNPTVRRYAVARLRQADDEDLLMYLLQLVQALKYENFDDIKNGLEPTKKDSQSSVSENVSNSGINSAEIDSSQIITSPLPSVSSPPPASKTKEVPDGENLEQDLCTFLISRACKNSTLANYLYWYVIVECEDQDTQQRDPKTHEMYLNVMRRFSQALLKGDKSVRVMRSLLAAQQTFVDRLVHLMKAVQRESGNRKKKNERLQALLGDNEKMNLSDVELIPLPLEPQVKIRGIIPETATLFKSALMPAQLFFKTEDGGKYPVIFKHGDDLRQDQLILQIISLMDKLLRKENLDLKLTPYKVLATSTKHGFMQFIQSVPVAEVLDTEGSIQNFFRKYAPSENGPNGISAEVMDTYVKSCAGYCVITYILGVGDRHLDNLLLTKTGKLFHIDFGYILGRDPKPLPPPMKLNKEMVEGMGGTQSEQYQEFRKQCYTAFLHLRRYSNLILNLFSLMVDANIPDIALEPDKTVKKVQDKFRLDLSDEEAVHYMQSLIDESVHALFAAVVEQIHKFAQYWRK
Procedure, shortened: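 Recombinant vps34 (10nM) was preincubated 15 min with test compound diluted in 10% DMSO/kinase buffer. Cold ATP plus γ32P-ATP (final 10µM ATP, 2.5uCi) was added and the reaction ran 1 hour. Final buffer: 50mM HEPES pH 7.5, 0.1% CHAPS, 2mM MnCl2, 1mM EGTA, 2mM DTT, 100µM PI, 500ng/µL BSA, 2% DMSO. Product was spotted on nitrocellulose and washed in 1M NaCl/1% phosphoric acid.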

[1] = test system: HCVcc genotype 2a reporter virus J6/JFH1-GLuc in Huh 7.5 cells; experiment: HCV2a antiviral assay; format: cell-based, Hepatitis C virus; details: Huh 7.5 cells stably infected with J6/JFH1-GLuc, three days incubation

Sequence of PI4KIIIβ (Q9UBF8 whole entry): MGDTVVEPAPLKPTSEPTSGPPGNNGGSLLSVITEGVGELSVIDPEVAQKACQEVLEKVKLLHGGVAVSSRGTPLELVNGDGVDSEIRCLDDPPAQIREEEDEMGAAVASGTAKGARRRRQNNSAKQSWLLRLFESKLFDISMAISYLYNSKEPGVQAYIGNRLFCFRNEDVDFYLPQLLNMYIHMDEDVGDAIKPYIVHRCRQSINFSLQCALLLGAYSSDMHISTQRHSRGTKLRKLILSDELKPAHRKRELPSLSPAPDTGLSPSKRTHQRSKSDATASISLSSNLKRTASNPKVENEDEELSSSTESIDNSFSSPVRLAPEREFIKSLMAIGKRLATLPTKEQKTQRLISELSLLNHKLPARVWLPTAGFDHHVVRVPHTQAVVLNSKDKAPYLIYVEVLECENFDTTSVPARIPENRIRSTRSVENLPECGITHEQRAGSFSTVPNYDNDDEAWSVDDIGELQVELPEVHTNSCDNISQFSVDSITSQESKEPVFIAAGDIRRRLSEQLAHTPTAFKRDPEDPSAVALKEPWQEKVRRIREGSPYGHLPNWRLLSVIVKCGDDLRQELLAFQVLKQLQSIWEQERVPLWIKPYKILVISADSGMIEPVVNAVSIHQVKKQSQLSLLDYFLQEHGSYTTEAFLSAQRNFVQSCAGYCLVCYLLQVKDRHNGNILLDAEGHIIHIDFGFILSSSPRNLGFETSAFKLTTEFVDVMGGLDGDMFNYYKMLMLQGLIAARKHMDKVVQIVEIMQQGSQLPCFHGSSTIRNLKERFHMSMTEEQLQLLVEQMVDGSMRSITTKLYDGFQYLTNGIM

Row | potency for PI4KIIIβ compared with compound 1 (PI4KIIIβ) | fold selective over PI3Kγ (PI3Kγ) [fold] | Compound | fold selective over PI3Kδ (PI3Kδ) [fold] | also measured
1 | slight increase in potency | – | CC(=O)Nc1nc(C)c(-c2ccc(Br)c(S(=O)(=O)NCCO)c2)s1 [compound 2] | – | potency for PI3Kγ compared with compound 1 (PI3Kγ): slight decrease in potency; potency for PI3Kδ compared with compound 1 (PI3Kδ): slight increase in potency; potency for vps34 compared with compound 1 (vps34): slight increase in potency
2 | increase in potency | > 40 | COc1ccc(-c2sc(NC(C)=O)nc2C)cc1S(=O)(=O)NCCO [compound 3] | > 40 | –
3 | – | > 600 | Cc1nc(NC(=O)C(C)(C)C)sc1-c1ccc(Cl)c(S(=O)(=O)NCCO)c1 [compound 4] | – | –
4 | – | > 90 | Cc1nc(NC(=O)C2CCCC2)sc1-c1ccc(Cl)c(S(=O)(=O)NCCO)c1 [compound 5] | – | –
5 | large increase in potency | – | CC(=O)Nc1nc(C)c(-c2ccc(Cl)c(S(=O)(=O)Nc3ccc(O)cc3)c2)s1 [compound 6] | – | potency for PI3Kγ compared with compound 1 (PI3Kγ): large increase in potency; potency for PI3Kδ compared with compound 1 (PI3Kδ): large increase in potency; potency for vps34 compared with compound 1 (vps34): large increase in potency

Row | Compound | potency for PI4KIIIβ compared with compound 1 (PI4KIIIβ) | fold selective over PI3Kγ (PI3Kγ) [fold] | fold selective over PI3Kδ (PI3Kδ) [fold] | also measured
6 | CC(=O)Nc1nc(C)c(-c2ccc(Cl)c(S(=O)(=O)Nc3ccc(F)cc3)c2)s1 [compound 7] | minimal differences in both potency and specificity | – | – | –
7 | COc1ccc(-c2sc(NC(=O)C3CCCC3)nc2C)cc1S(=O)(=O)Nc1ccc(O)cc1 [compound 9] | – | > 140 | > 20 | inhibition of vps34 (vps34): no inhibition; anti-viral activity against Hepatitis C Virus and toxicity [1]: best combination of anti-viral efficacy, and lowest toxicity
8 | COc1ccc(-c2sc(NC(=O)C(C)(C)C)nc2C)cc1S(=O)(=O)Nc1ccc(O)cc1 [compound 10] | – | > 1000 | > 200 | fold selective for PI4KIIIβ across all enzymes tested (PI4KIIIβ; panel of nine related lipid kinases): > 200 fold; inhibition of vps34 (vps34): no inhibition; anti-viral activity against Hepatitis C Virus and toxicity [1]: best combination of anti-viral efficacy, and lowest toxicity
